# Laboratory results: article PMC5517787 (International Journal for Parasitology: Drugs and Drug …, 2017)
# Where “and” joins values, the source holds several entries; their conditions need not be identical. Equal values may be shown once. Read-outs that look alike come from different tables or passages of the source. Marks after values point to notes of the source that are not given here.
# Tests used:
# [1] = tested on: Haemonchus contortus exsheathed third-stage larvae (xL3s); assay: Whole-organism xL3 motility assay; assay type: cell-based; settings: for IC50: Haemonchus contortus
# [2] = tested on: Haemonchus contortus fourth-stage larvae (L4s); assay: L4 motility assay; assay type: cell-based
# [3] = tested on: mammary epithelial cell line (MCF10A); assay: cells; assay type: cell-based; settings: for IC50 / inhibition at 100 µM: Homo sapiens, MCF-10A; for IC50: 48 h, read-out: MCF10A cells IC50; for inhibition at 100 µM: read-out: MCF10A cells % inhibition at 100 μM; for Selectivity index (SI) H. contortus L4 (72 h) / Selectivity index (SI) H. contortus L4 development (7 days) / Selectivity index (SI) H. contortus xL3 (72 h): highest value of IC50 range; for selectivity index (SI) for parasitic larvae of H. contortus, range: range over xL3, L4 motility and L4 development
# [4] = tested on: adult female and male Brugia malayi; settings: ref Storey et al., 2014, cited from earlier work
# [5] = tested on: microfilariae of Brugia malayi; settings: read-out: motility IC50, B. malayi microfilariae; ref Storey et al., 2014; cited from earlier work
# [6] = tested on: microfilariae of Dirofilaria immitis; settings: read-out: motility IC50, D. immitis microfilariae; cited from earlier work
# [7] = tested on: adult female and male Brugia malayi; assay: Adult motility assay; assay type: cell-based; settings: for IC50: Brugia malayi
# [8] = tested on: microfilariae of Brugia malayi; assay: Microfilariae motility assay; assay type: cell-based; settings: 72 h, read-out: motility IC50, B. malayi microfilariae
# Outline: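 Individual gravid B. malayi females in RPMI-1640 with gentamycin (10 μg/ml) and amphotericin B (2.5 μg/ml). Two-fold test-compound dilutions from 100 to 0.97 μM in duplicate; RPMI* with 1% DMSO as negative control. Incubated at 37 °C, 5% CO2. At 72 h, about 100 released microfilariae moved to 96-well plates and filmed for 30 s on the Worminator. Run three times; IC50 from a four-parameter variable-slope fit.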
# [9] = tested on: microfilariae of Dirofilaria immitis; assay: microbe, parasite or virus in culture; assay type: cell-based; settings: for IC50: Dirofilaria immitis, read-out: motility IC50, D. immitis microfilariae
# [10] = tested on: adult A. ceylanicum; assay: Adult hookworm in vitro assay; assay type: cell-based, Ancylostoma ceylanicum; settings: for killing of adult A. ceylanicum: 50 μM, 72 h
# Outline: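 Adult worms taken from small intestines of hamsters orally infected with 150 A. ceylanicum L3s three weeks earlier. Three worms per well, 2 wells per compound, in HBSS with 10% foetal calf serum, amphotericin B (25 μg/ml), penicillin (100 U/ml) and streptomycin (100 μg/ml). Test compound at 50 μM; levamisole (50 μM) as positive control. Held 72 h at 37 °C, 5% CO2, then condition assessed microscopically.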
# [11] = tested on: T. muris L1s; assay: Whipworm L1 in vitro assay; assay type: cell-based, Trichuris muris
# Outline: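 Forty T. muris L1s per well in 100 μl RPMI-1640 with amphotericin B (12.5 μg/ml), penicillin (500 U/ml) and streptomycin (500 μg/ml). Test compound at 100 μM in duplicate; levamisole (100 μM) as positive control. Held 24 h at 37 °C, 5% CO2. Total L1s counted, then larvae stimulated with 100 μl hot water and motile L1s counted.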
# [12] = 24 h, read-out: xL3 motility IC50
# [13] = 48 h, read-out: xL3 motility IC50
# [14] = 72 h, read-out: xL3 motility IC50
# [15] = 24 h, read-out: L4 motility IC50
# [16] = 48 h, read-out: L4 motility IC50
# [17] = 72 h, read-out: L4 motility IC50
# [18] = IC50 MCF10A / IC50 nematode, estimated IC50 range
compound,measurement,setting,value
"C[C@](C#N)(COc1cc(C#N)ccc1C(F)(F)F)NC(=O)c1ccc(SC(F)(F)F)cc1 [Monepantel, monepantel]",IC50,[1]; [12],480 ± 230 nM
same,IC50,[1]; [13],260 ± 150 nM
same,IC50,[1]; [14],160 ± 80 nM
same,IC50,[2]; [15],760 ± 290 nM
same,IC50,[2]; [16],340 ± 180 nM
same,IC50,[2]; [17],370 ± 320 nM
same,IC50,[3],24900 ± 11800 nM
same,inhibition at 100 µM,[3],0.1 ± 0.05%
same,Selectivity index (SI) H. contortus L4 (72 h),[3]; IC50 MCF10A / IC50 nematode,67.4
same,Selectivity index (SI) H. contortus L4 development (7 days),[3]; IC50 MCF10A / IC50 nematode,332.4
same,"selectivity index (SI) for parasitic larvae of H. contortus, range",[3],67–332
"CO/N=C1\C[C@]2(C[C@@H]3C[C@@H](C/C=C(\C)C[C@@H](C)/C=C/C=C4\CO[C@@H]5[C@H](O)C(C)=C[C@@H](C(=O)O3)[C@]45O)O2)O[C@H](/C(C)=C/C(C)C)[C@H]1C [Moxidectin, moxidectin]",IC50,[1]; [12],190 ± 30 nM
same,IC50,[1]; [13],970 ± 840 nM
same,IC50,[1]; [14],80 ± 40 nM
same,IC50,[2]; [15],70 ± 40 nM
same,IC50,[2]; [16],50 ± 20 nM
same,IC50,[2]; [17],20 ± 10 nM
same,IC50,[3],< 6000 nM
same,inhibition at 100 µM,[3],0.05 ± 0.01%
same,Selectivity index (SI) H. contortus L4 (72 h),[3]; IC50 MCF10A / IC50 nematode,300
same,Selectivity index (SI) H. contortus L4 development (7 days),[3]; IC50 MCF10A / IC50 nematode,1.7
same,Selectivity index (SI) H. contortus xL3 (72 h),[3]; IC50 MCF10A / IC50 nematode,75
same,"selectivity index (SI) for parasitic larvae of H. contortus, range",[3],2 to 300
same,comparison value for motility of adult B. malayi,[4]; 24 h,1.3 µM
same,comparison value for motility of adult B. malayi,[4]; 48 h,2.9 µM
same,IC50,[5],~6000 nM
same,IC50,[6],9300 nM
"O=C(Nc1ccc(Cl)cc1)N1CCCC1c1nc(-c2ccccc2)no1 (stereo not shown) [SN00797439, N-(4-chlorophenyl)-2-(3-phenyl-1,2,4-oxadiazol-5-yl)-1-pyrrolidinecarboxamide]",xL3 phenotype,[1]; 20 μM,“coiled” xL3 phenotype
same,reduction of xL3 motility,"[1]; 20 μM, 72 h, primary and confirmatory screens",≥ 70%
same,IC50,[1]; [12],3460 ± 820 nM
same,IC50,[1]; [13],10100 ± 2060 nM
same,IC50,[1]; [14],5930 ± 1380 nM
same,IC50,[1]; read-out: xL3 IC50 (abstract summary),3460 to 5930 nM
same,IC50,[2]; [15],6250 to 12500 nM
same,IC50,[2]; [16],780 to 1500 nM
same,IC50,[2]; [17],310 to 780 nM
same,IC50,[2]; read-out: L4 motility IC50 (abstract summary),310 to 12500 nM
same,concentration at which movement of female and male adults ceased,[7]; 24 h,100 µM
same,concentration at which movement of female and male adults ceased,[7]; 48 h,50 µM
same,IC50,"[7]; 24 h, read-out: motility IC50, B. malayi adult female",25000 to 50000 nM
same,IC50,"[7]; 24 h, read-out: motility IC50, B. malayi adult male",25000 to 50000 nM
same,IC50,[8],~3000 nM
same,concentration giving complete inhibition of microfilariae motility,[9],100 µM
same,IC50,[9]; 24 h,~50000 nM
same,IC50,[9]; 48 h,~50000 nM
same,kill of adults of A. ceylanicum (abstract),[10],> 90%
same,killing of adult A. ceylanicum,[10],killed
same,T. muris L1s dead,"[11]; 100 μM, 24 h",> 90% and 90.1%
same,IC50,"[11]; Trichuris muris, read-out: IC50 on first-stage larvae of T. muris (abstract)",3000 to 50000 nM
same,Selectivity index (SI) D. immitis mff (48 h),[3],2 ^b
same,IC50,[3],50000 to 100000 nM
same,inhibition at 100 µM,[3],6.2 ± 0.66%
same,Selectivity index (SI) B. malayi adult females,[3]; [18],2 ^b
same,Selectivity index (SI) B. malayi adult males,[3]; [18],2 ^b
same,Selectivity index (SI) H. contortus L4 (72 h),[3]; IC50 MCF10A / IC50 nematode,128.2 ^b
same,Selectivity index (SI) H. contortus L4 development (7 days),[3]; IC50 MCF10A / IC50 nematode,9.1
same,Selectivity index (SI) H. contortus xL3 (72 h),[3]; IC50 MCF10A / IC50 nematode,16.9
same,"selectivity index (SI) for parasitic larvae of H. contortus, range",[3],9–128
"c1ccc([C@H]2CN3CCSC3=N2)cc1 [levamisole, reference compound]",killing of adult A. ceylanicum,[10],killed
same,killing of T. muris L1s,"[11]; 100 μM, 24 h",killed
ivermectin,IC50,[6],43000 nM
